Measurements: ChEMBL document CHEMBL2321860, “2-Arylpyrazolo[4,3-d]pyrimidin-7-amino derivatives as new potent and selective human A3 adenosine receptor antagonists. Molecular modeling studies and pharmacological evaluation” (J Med Chem, 2013)
The source made the active and inactive calls. No cut-off for these calls is given here.

How the values were obtained:
Adenosine receptor A3 [1] = biological target: T1, Adenosine receptor A3 (Homo sapiens, UniProt P0DMS8); assay: Inhibition of human A3 adenosine receptor transfected in CHO cells assessed as inhibition of forskolin-induced cyclic AMP production after 10 mins by competitive protein binding assay in presence of CI-IB-MECA; format: functional, cell-based
T1 sequence (P0DMS8 whole entry): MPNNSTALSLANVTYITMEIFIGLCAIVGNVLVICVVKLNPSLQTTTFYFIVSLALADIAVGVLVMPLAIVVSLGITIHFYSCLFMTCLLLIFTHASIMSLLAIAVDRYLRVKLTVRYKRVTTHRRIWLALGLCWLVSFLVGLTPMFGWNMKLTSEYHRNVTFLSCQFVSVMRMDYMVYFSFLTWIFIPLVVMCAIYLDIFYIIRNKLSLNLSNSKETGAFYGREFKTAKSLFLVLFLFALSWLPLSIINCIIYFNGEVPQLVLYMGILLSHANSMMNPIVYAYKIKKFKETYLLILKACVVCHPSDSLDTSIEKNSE
Summary of the method: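 Human A3 CHO cells (1 × 10⁶/assay) preincubated 10 min at 37 °C with adenosine deaminase and Ro 20-1724. Antagonist potency measured against 100 nM Cl-IB-MECA-mediated inhibition of 1 μM forskolin-stimulated cAMP. cAMP quantified by [3H]cAMP competition binding. IC50 by sigmoid regression, mean SEM of four experiments.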

[2] = biological target: T2, Adenosine receptor A2b (Homo sapiens) (UniProt P29275); assay: Inhibition of human A2B adenosine receptor transfected in CHO cells assessed as inhibition of NECA-induced cyclic AMP production at 1 uM after 10 mins by competitive protein binding assay; format: cell-based
T2 sequence (whole entry): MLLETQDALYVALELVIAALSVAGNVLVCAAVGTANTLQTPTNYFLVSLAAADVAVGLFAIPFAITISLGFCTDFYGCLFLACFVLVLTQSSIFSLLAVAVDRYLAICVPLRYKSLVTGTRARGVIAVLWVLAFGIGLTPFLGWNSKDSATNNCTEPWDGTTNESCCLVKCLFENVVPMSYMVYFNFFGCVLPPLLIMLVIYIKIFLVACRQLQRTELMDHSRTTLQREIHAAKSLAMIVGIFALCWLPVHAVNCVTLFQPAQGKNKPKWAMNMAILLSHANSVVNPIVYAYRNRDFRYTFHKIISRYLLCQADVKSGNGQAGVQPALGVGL
Summary of the method: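 Human A2B CHO cells (1 × 10⁶/assay) preincubated 10 min at 37 °C in buffer with adenosine deaminase (2 IU/mL) and Ro 20-1724. Antagonist inhibition of 200 nM NECA-stimulated cAMP measured; reaction stopped with TCA. cAMP quantified by [3H]cAMP competition with adrenal binding protein. IC50 by sigmoid fit, mean SEM of four experiments; % inhibition at 1 μM.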

Adenosine receptor A3 [3] = biological target: T1, Adenosine receptor A3; assay: Displacement of [125I]AB-MECA from human A3 adenosine receptor expressed in CHO cells after 60 mins by scintillation counting analysis; format: cell-based
[4] = biological target: T3, Adenosine receptor A1 (Homo sapiens) (UniProt P30542); assay: Displacement of [3H]DPCPX from human A1 adenosine receptor expressed in CHO cells at 1 uM after 120 mins by scintillation counting analysis; format: cell-based
T3 sequence (whole entry): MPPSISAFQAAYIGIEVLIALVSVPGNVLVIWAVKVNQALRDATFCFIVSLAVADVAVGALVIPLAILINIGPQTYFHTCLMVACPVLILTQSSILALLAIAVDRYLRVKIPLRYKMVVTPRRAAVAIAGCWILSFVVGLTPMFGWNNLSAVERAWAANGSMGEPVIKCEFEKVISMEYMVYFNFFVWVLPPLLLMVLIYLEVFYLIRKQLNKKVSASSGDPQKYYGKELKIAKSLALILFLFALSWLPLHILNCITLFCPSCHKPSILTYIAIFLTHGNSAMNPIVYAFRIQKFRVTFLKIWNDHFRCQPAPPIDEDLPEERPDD

Adenosine receptor A2a = Adenosine receptor A2a (Homo sapiens, UniProt P29274); assay: Displacement of [3H]ZM241385 from human A2A adenosine receptor expressed in CHO cells at 1 uM after 60 mins by scintillation counting analysis; format: cell-based
Summary of the method: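 Human A2A CHO membranes (50 μg protein) incubated with 1 nM [3H]ZM-241385 in 50 mM Tris-HCl, 10 mM MgCl2, pH 7.4, for 60 min at 4 °C, using 6–8 concentrations or 1 μM for % inhibition. Nonspecific binding defined with 1 μM ZM-241385. Ki via Cheng–Prusoff, mean SEM of four assays in duplicate.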

[5] = biological target: T4, Adenosine receptor A3 (Homo sapiens) (UniProt P0DMS8); assay: Displacement of [125I]AB-MECA from human A3 adenosine receptor expressed in CHO cells at 1 uM after 60 mins by scintillation counting analysis; format: cell-based
T4 sequence (whole entry): T1 sequence (P0DMS8 whole entry)
Summary of the method: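 Human A3 CHO membranes (50 μg protein) incubated with 0.5 nM [125I]AB-MECA in 50 mM Tris-HCl, 10 mM MgCl2, 1 mM EDTA, pH 7.4, for 60 min at 37 °C. Nonspecific binding defined with 1 μM AB-MECA. Filtration then counting. Output is % inhibition at 1 μM.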

Adenosine receptor A1 = biological target: T5, Adenosine receptor A1 (Homo sapiens, UniProt P30542); assay: Displacement of [3H]DPCPX from human A1 adenosine receptor expressed in CHO cells after 120 mins by scintillation counting analysis; format: cell-based
T5 sequence (P30542 whole entry): T3 sequence (whole entry)

Astrocyte = assay: Antiapoptotic activity against Sprague-Dawley rat astrocytes assessed as reduction of oxaliplatin-induced caspase-3 activity at 0.1 to 10 uM after 4 hrs by fluorimetric assay; format: functional, cell-based
Summary of the method: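 Primary cortical astrocytes from newborn (P1–P3) rats, GFAP-positive, used 21 days after isolation and serum-starved overnight. Cells were exposed to 100 μM oxaliplatin for 4 h with test compound co-incubated. Lysates were incubated with 0.025 mM Z-DEVD-R110 at 25 °C for 30 min and read by fluorescence (ex 496/em 520 nm). Output is % of untreated control, mean SEM.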

[6] = biological target: T6, Adenosine receptor A3 (Rattus norvegicus) (UniProt P28647); assay: Displacement of [125I]AB-MECA from rat A3 adenosine receptor expressed in HEK293 cells at 1 uM after 60 mins by scintillation counting analysis; format: cell-based
T6 sequence (whole entry): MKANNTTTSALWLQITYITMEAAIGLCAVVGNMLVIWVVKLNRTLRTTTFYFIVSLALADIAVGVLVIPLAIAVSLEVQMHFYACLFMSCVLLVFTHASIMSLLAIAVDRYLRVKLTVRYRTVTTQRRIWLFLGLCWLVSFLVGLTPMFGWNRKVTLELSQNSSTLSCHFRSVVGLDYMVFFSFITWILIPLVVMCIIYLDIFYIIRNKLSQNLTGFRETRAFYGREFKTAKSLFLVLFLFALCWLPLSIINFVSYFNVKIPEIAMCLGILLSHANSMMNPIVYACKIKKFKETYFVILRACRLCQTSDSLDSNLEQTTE
Summary of the method: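 Rat A3 receptor in HEK293 membranes (10 μg protein) incubated with 0.5 nM [125I]AB-MECA in 50 mM Tris-HCl, 10 mM MgCl2, 1 mM EDTA, pH 7.4, for 60 min at 37 °C. Nonspecific binding defined with 1 μM AB-MECA. Filtration then scintillation counting. Output is % inhibition at 1 μM.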

Adenosine receptor A2a, sequence (P29274 whole entry): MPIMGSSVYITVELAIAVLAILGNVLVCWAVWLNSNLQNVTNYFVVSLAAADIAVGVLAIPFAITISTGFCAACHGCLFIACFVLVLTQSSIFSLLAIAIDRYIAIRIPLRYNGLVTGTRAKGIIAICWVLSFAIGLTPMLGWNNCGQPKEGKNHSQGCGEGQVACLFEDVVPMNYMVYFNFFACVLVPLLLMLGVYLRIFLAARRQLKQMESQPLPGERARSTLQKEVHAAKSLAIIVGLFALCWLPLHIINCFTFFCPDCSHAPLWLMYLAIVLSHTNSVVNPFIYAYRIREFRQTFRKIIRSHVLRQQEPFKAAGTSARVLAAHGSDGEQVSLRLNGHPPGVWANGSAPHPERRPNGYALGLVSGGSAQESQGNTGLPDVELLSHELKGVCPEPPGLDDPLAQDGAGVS

| Structure (SMILES) | IC50 (Adenosine receptor A3 [1]) | inhibition [2] | Ki (Adenosine receptor A3 [3]) | inhibition [4] | inhibition (Adenosine receptor A2a) | inhibition [5] | Ki (Adenosine receptor A1) | Activity (Astrocyte) | inhibition [6] |
| --- | --- | --- | --- | --- | --- | --- | --- | --- | --- |
| COc1ccc(-n2cc3nc(C)nc(N)c3n2)cc1 | – | 2% | – | 30% | 1% | 38% | – | – | – |
| Cc1nc2cn(-c3ccccc3)nc2c(=O)[nH]1 | – | – | – | 1% | – | – | – | – | – |
| Cc1nc(NC(=O)NCc2ccccc2)c2nn(-c3ccccc3)cc2n1 | – | 10% | – | 26% | 7% | 1% | – | – | – |
| COc1ccc(-n2cc3nc(C)nc(NC(C)=O)c3n2)cc1 | – | 30% | 100 nM | 30% | 30% | – | – | – | – |
| Cc1nc(NC(=O)Cc2ccccc2)c2nn(-c3ccccc3)cc2n1 | – | 1% | 120 nM | – | 13% | – | 510 nM | – | – |
| COc1ccc(-n2cc3nc(-c4ccccc4)nc(N)c3n2)cc1 | – | 3% | 75 nM | 12% | 35% | – | – | – | – |
| Cc1nc(NC(=O)Nc2ccccc2)c2nn(-c3ccccc3)cc2n1 | – | 1% | – | 1% | 1% | 30% | – | – | – |
| COc1ccc(-n2cc3nc(C)nc(NC(=O)Nc4ccccc4)c3n2)cc1 | – | 13% | – | 5% | 13% | 1% | – | – | – |
| COc1ccc(-n2cc3nc(-c4ccccc4)nc(NC(C)=O)c3n2)cc1 | – | 1% | 98 nM | 1% | 11% | – | – | – | – |
| COc1ccc(C(=O)Nc2nc(C)nc3cn(-c4ccccc4)nc23)cc1 | – | 1% | – | 4% | 1% | – | – | – | – |
| COc1ccc(-n2cc3nc(C)nc(NC(=O)c4ccccc4)c3n2)cc1 | 128 nM | 1% | 35 nM | 1% | 7% | – | – | – | – |
| COc1ccc(-n2cc3nc(C)nc(NC(=O)c4ccco4)c3n2)cc1 | – | 1% | 45 nM | 6% | 6% | – | – | – | – |
| O=C(c1ccco1)N(C(=O)c1ccco1)c1nc(-c2ccccc2)nc2cn(-c3ccccc3)nc12 | – | 1% | 75 nM | 3% | 1% | – | – | – | – |
| COc1ccc(-n2cc3nc(Cc4ccccc4)nc(N)c3n2)cc1 | – | 33% | – | 40% | 37% | 45% | – | – | – |
| COc1ccc(-n2cc3nc(C)nc(NC(=O)Cc4ccccc4)c3n2)cc1 | – | 11% | 520 nM | 9% | 11% | – | – | – | – |
| COc1ccc(-n2cc3nc(C)nc(NC(=O)NCc4ccccc4)c3n2)cc1 | – | 1% | – | 8% | 7% | 6% | – | – | – |
| CC(=O)Nc1nc(C)nc2cn(-c3ccccc3)nc12 | – | 5% | 300 nM | 25% | 4% | – | – | – | – |
| Cc1nc(N(C(=O)c2ccco2)C(=O)c2ccco2)c2nn(-c3ccccc3)cc2n1 | – | 1% | 33 nM | 4% | 1% | – | – | – | – |

Now from value to molecule:

| IC50 (Adenosine receptor A3 [1]) | inhibition [2] | Ki (Adenosine receptor A3 [3]) | inhibition [4] | inhibition (Adenosine receptor A2a) | inhibition [5] | Ki (Adenosine receptor A1) | Activity (Astrocyte) | inhibition [6] | Structure (SMILES) |
| --- | --- | --- | --- | --- | --- | --- | --- | --- | --- |
| 115 nM | 5% | 33 nM | 6% | 1% | – | – | – | – | Cc1nc(N(C(=O)c2ccccc2)C(=O)c2ccccc2)c2nn(-c3ccccc3)cc2n1 |
| 65 nM | 2% | 20 nM | 5% | 5% | – | – | – | – | O=C(Nc1nc(-c2ccccc2)nc2cn(-c3ccccc3)nc12)c1ccccc1 |
| – | 1% | 3.2 nM | 1% | 1% | – | – | – | – | O=C(Nc1nc(-c2ccccc2)nc2cn(-c3ccccc3)nc12)c1cccnc1 |
| – | 1% | 24 nM | 11% | 1% | – | – | – | – | O=C(Nc1nc(-c2ccccc2)nc2cn(-c3ccccc3)nc12)c1ccco1 |
| 63 nM | 2% | 18 nM | 3% | 1% | – | – | Active | 12% | COc1ccc(-n2cc3nc(-c4ccccc4)nc(NC(=O)c4ccccc4)c3n2)cc1 |
| – | 1% | 25 nM | 1% | 1% | – | – | – | – | O=C(Nc1nc(-c2ccccc2)nc2cn(-c3ccccc3)nc12)c1ccncc1 |
| 19.7 nM | 2% | 5.6 nM | 30% | 1% | – | – | Active | 6% | Cc1nc(NC(=O)c2ccccc2)c2nn(-c3ccccc3)cc2n1 |
| – | 1% | 20 nM | 20% | 1% | – | – | – | – | Cc1nc(NC(=O)c2ccco2)c2nn(-c3ccccc3)cc2n1 |
| – | – | 5.2 nM | 12% | 1% | – | – | – | – | Cc1nc(NC(=O)c2ccncc2)c2nn(-c3ccccc3)cc2n1 |
| – | 1% | 5.3 nM | 12% | 1% | – | – | – | – | Cc1nc(NC(=O)c2cccnc2)c2nn(-c3ccccc3)cc2n1 |
| – | 1% | 7.3 nM | 3% | 1% | – | – | – | – | COc1ccc(C(=O)Nc2nc(-c3ccccc3)nc3cn(-c4ccccc4)nc23)cc1 |
| 103 nM | 2% | 32 nM | 5% | 5% | – | – | – | – | CC(=O)Nc1nc(-c2ccccc2)nc2cn(-c3ccccc3)nc12 |
| 61 nM | 2% | 18 nM | 5% | 5% | – | – | Active | 2% | O=C(Cc1ccccc1)Nc1nc(-c2ccccc2)nc2cn(-c3ccccc3)nc12 |
